Active and inactive are the calls of the source. No cut-off for these calls is given here.
Tests used:
[1] = Inhibition of Mycobacterium tuberculosis protein tyrosine phosphatase B expressed in Escherichia coli BL21/DE using pNPP substrate by spectrophotometry
Outline: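 His-tagged mPTPB from pET28b in E. coli BL21/DE3, purified on Ni-NTA. The assay ran at 25°C in 50 mM 3,3-dimethylglutarate pH 7.0 with 1 mM EDTA, ionic strength 0.15 M (NaCl). Enzyme was added last, the reaction was quenched after 10 min with NaOH, and A405 was read. IC50 was fitted as AI/A0 = IC50/(IC50+[I]).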

RAW264.7 [2] = assay: Inhibition of Mycobacterium tuberculosis protein tyrosine phosphatase B transfected in mouse RAW264.7 cells assessed as increase in ERK1/2 phosphorylation at 10 uM incubated for 1 hr followed by with IFNgamma stimulation for 1 hr by Western blotting method; format: cell-based
Outline: (§1)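 RAW264.7 mouse macrophages transfected with mPTPB, grown in DMEM with 10% FBS, penicillin/streptomycin, 37°C, 5% CO2. Cells were seeded at 4 x 10⁴ per well and treated next day with inhibitor for 1 h, then with IFN-γ (200 U/ml) for 1 h. They were washed with cold PBS and lysed on ice 30 min. Cleared lysates were Western blotted for phospho-Erk1/2 and phospho-Akt.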

RAW264.7 [3] = assay: Inhibition of Mycobacterium tuberculosis protein tyrosine phosphatase B transfected in mouse RAW264.7 cells assessed as reduction in AKT phosphorylation at 10 uM incubated for 1 hr followed by with IFNgamma stimulation for 1 hr by Western blotting method; format: cell-based; outline: as §1
[4] = target: T1, Tyrosine-protein phosphatase non-receptor type 1 (Homo sapiens, UniProt P18031); assay: Inhibition of human PTP1B using pNPP substrate by spectrophotometry
T1 sequence (P18031 whole entry): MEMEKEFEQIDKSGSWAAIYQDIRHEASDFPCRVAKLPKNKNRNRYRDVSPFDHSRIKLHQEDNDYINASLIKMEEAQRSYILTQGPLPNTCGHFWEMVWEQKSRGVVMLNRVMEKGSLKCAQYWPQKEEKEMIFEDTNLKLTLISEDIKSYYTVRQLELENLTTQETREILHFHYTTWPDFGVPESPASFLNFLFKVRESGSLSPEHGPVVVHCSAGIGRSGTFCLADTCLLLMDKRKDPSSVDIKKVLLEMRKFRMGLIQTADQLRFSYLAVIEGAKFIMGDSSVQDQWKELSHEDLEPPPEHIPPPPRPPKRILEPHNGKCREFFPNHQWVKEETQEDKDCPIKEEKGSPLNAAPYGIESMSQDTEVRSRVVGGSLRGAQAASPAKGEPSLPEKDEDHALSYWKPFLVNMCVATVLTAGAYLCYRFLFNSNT

RAW264.7 [5] = assay: Inhibition of Mycobacterium tuberculosis protein tyrosine phosphatase B transfected in mouse RAW264.7 cells assessed as reduction in AKT phosphorylation at 5 and 10 uM incubated for 1 hr followed by with IFNgamma stimulation for 1 hr by Western blotting method; format: cell-based; outline: as §1
[6] = Selectivity index, ratio of IC50 for human SHP2 to IC50 for Mycobacterium tuberculosis protein tyrosine phosphatase B
[7] = Selectivity index, ratio of IC50 for human laforin to IC50 for Mycobacterium tuberculosis protein tyrosine phosphatase B
[8] = Selectivity index, ratio of IC50 for human SHP1 to IC50 for Mycobacterium tuberculosis protein tyrosine phosphatase B
[9] = target: Receptor-type tyrosine-protein phosphatase epsilon (Homo sapiens, UniProt P23469); assay: Inhibition of human PTPepsilon using pNPP substrate by spectrophotometry
Chain of Receptor-type tyrosine-protein phosphatase epsilon (P23469 whole entry): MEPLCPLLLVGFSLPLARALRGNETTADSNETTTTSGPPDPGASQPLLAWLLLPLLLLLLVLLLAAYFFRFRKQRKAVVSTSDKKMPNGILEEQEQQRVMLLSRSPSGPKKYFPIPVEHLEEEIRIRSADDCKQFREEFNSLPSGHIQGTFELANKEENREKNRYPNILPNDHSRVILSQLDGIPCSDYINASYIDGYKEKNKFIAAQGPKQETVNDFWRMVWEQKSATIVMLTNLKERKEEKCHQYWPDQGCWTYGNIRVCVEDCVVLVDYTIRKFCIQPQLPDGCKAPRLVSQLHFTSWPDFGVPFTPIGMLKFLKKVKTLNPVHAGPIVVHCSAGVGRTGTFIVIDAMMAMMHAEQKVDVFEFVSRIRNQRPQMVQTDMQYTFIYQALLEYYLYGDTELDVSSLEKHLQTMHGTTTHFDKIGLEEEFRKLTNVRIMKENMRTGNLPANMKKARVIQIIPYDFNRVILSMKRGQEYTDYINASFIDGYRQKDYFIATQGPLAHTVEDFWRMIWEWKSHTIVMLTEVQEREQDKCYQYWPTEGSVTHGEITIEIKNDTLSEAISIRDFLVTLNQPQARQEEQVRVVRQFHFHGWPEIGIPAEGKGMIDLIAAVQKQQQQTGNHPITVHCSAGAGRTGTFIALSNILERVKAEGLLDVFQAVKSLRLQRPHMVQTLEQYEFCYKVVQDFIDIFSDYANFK

[10] = Non-competitive inhibition of Mycobacterium tuberculosis protein tyrosine phosphatase B expressed in Escherichia coli BL21/DE using pNPP substrate by spectrophotometry based Lineweaver-Burk plot analysis
[11] = target: Dual specificity protein phosphatase 3 (Homo sapiens, UniProt P51452); assay: Inhibition of human VHR using pNPP substrate by spectrophotometry
Chain of Dual specificity protein phosphatase 3 (P51452 whole entry): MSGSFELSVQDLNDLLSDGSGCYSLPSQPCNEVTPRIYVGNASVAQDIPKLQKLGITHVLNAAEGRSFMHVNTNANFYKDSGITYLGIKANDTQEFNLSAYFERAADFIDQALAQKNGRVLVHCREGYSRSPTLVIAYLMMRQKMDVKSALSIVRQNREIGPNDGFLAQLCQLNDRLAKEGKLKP

[12] = target: T2, Tyrosine-protein phosphatase non-receptor type 11 (Homo sapiens, UniProt Q06124); assay: Inhibition of human SHP2 using pNPP substrate by spectrophotometry
T2 sequence (Q06124 whole entry): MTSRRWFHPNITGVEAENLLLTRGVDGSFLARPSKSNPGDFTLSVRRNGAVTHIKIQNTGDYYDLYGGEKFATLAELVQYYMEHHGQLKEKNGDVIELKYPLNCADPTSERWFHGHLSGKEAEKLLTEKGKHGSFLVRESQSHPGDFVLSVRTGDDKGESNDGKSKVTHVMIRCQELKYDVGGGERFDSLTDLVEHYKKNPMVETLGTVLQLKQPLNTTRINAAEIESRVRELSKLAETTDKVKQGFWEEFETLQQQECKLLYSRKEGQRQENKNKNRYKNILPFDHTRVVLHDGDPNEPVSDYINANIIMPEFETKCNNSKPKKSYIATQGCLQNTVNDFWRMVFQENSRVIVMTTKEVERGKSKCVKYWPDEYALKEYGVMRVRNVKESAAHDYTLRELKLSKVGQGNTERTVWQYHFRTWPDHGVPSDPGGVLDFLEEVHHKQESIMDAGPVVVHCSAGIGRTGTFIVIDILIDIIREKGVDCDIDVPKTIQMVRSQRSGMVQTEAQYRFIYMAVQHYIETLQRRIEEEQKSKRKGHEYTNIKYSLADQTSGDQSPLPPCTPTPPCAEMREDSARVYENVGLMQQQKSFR

[13] = Selectivity index, ratio of IC50 for human CD45 to IC50 for Mycobacterium tuberculosis protein tyrosine phosphatase B
[14] = target: T3, Tyrosine-protein phosphatase non-receptor type 9 (Homo sapiens, UniProt P43378); assay: Inhibition of human PTP-Meg2 using pNPP substrate by spectrophotometry
T3 sequence (P43378 whole entry): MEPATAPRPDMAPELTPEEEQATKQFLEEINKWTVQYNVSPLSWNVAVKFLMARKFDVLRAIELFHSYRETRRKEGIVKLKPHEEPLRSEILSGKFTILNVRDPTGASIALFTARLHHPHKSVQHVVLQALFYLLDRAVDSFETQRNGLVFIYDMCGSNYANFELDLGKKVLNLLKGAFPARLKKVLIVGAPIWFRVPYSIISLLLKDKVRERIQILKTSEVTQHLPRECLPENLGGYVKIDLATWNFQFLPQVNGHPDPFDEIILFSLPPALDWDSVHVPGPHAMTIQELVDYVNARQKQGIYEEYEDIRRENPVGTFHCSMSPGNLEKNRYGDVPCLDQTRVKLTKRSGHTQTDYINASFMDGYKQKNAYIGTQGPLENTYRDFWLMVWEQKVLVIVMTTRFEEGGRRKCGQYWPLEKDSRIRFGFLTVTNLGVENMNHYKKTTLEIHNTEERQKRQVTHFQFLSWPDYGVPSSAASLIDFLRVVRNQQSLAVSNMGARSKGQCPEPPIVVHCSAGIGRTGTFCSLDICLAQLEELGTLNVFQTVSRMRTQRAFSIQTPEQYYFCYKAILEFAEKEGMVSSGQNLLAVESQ

Laforin = target: T4, Laforin (Homo sapiens, UniProt O95278); assay: Inhibition of human laforin using pNPP substrate by spectrophotometry
T4 sequence (O95278 whole entry): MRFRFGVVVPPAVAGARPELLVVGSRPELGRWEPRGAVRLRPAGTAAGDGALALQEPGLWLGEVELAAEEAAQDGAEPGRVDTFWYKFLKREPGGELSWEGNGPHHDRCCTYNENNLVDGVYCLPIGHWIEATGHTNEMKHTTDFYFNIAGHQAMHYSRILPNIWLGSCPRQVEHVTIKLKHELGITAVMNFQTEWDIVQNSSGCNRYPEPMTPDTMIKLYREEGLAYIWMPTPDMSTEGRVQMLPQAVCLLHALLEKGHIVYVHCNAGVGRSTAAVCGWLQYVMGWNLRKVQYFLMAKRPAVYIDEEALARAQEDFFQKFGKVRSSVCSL

RAW264.7 [15] = assay: Inhibition of Mycobacterium tuberculosis protein tyrosine phosphatase B transfected in mouse RAW264.7 cells assessed as increase in ERK1/2 phosphorylation at 5 and 10 uM incubated for 1 hr followed by with IFNgamma stimulation for 1 hr by Western blotting method; format: cell-based; outline: as §1
[16] = Selectivity index, ratio of IC50 for human PTP1B to IC50 for Mycobacterium tuberculosis protein tyrosine phosphatase B
[17] = target: T5, Receptor-type tyrosine-protein phosphatase C (Homo sapiens, UniProt P08575); assay: Inhibition of human CD45 using pNPP substrate by spectrophotometry
T5 sequence (P08575 whole entry): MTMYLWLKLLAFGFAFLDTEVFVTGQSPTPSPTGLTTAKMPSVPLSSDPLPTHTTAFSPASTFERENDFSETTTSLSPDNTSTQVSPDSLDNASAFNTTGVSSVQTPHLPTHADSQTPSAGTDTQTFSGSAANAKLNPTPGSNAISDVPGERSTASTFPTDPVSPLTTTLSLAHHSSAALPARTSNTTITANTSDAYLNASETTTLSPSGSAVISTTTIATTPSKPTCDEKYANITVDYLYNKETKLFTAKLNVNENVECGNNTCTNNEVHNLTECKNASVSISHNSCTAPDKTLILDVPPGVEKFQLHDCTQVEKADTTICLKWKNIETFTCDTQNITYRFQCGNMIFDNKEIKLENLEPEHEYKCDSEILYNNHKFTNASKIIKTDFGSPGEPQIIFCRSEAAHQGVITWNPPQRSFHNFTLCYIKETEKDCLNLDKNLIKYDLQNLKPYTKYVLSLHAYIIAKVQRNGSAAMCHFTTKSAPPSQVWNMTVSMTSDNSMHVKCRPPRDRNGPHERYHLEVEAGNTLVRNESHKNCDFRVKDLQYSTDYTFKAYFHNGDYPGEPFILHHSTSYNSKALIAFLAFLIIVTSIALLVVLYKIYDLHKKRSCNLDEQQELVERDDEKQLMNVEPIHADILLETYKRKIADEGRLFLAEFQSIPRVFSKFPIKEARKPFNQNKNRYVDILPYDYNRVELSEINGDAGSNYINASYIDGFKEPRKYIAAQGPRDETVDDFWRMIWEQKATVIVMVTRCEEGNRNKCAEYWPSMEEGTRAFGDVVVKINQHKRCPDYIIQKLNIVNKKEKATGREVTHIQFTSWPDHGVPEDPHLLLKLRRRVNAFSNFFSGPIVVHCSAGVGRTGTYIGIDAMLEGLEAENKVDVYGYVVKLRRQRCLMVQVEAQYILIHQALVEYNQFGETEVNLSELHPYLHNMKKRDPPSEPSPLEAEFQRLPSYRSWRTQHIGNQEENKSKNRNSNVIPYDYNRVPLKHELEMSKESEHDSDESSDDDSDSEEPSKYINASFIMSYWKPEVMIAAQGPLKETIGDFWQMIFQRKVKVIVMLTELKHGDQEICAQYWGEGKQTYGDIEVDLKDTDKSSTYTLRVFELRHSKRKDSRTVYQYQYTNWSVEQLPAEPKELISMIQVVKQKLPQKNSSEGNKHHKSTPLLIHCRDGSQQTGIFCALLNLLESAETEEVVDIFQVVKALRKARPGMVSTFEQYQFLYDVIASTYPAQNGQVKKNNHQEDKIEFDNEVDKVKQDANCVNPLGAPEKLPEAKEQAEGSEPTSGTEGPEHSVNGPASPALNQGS

[18] = target: Tyrosine-protein phosphatase non-receptor type 6 (Homo sapiens, UniProt P29350); assay: Inhibition of human SHP1 using pNPP substrate by spectrophotometry
Chain of Tyrosine-protein phosphatase non-receptor type 6 (P29350 whole entry): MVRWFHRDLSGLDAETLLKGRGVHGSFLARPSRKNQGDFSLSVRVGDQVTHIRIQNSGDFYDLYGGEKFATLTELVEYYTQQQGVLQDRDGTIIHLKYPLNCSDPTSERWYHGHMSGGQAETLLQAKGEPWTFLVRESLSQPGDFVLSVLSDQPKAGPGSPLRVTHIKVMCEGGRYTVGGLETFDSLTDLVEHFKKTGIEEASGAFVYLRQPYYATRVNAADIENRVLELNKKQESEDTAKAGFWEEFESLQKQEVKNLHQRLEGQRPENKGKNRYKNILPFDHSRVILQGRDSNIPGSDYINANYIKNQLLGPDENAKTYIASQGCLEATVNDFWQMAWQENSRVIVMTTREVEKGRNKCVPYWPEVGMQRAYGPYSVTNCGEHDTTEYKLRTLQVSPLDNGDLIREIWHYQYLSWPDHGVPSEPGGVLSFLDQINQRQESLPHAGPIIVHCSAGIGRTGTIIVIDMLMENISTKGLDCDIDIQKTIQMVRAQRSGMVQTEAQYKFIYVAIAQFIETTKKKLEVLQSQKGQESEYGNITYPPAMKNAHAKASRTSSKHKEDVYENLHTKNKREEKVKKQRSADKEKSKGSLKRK

[19] = Selectivity index, ratio of IC50 for human VHR to IC50 for Mycobacterium tuberculosis protein tyrosine phosphatase B
[20] = Selectivity index, ratio of IC50 for human PTPepsilon to IC50 for Mycobacterium tuberculosis protein tyrosine phosphatase B
[21] = Selectivity index, ratio of IC50 for human PTP-Meg2 to IC50 for Mycobacterium tuberculosis protein tyrosine phosphatase B

SMILES: O=C(O)c1ccc2nc(Nc3ccccc3)sc2c1O
- IC50 [1]: 71 µM

SMILES: O=C(O)c1cc2sc(Nc3cccc(Cl)c3)nc2cc1O
- IC50 [1]: 21 µM

SMILES: O=C(O)c1cc2sc(Nc3ccccc3)nc2cc1O
- inhibition (RAW264.7 [2]): inactive
- IC50 [1]: 25 µM
- inhibition (RAW264.7 [3]): inactive

SMILES: O=C(O)c1cc2sc(Nc3ccc(Cl)cc3)nc2cc1O
- IC50 [1]: 13 µM

SMILES: O=C(O)c1cc2sc(Nc3cccc(Br)c3)nc2cc1O
- IC50 [4]: 65 µM
- inhibition (RAW264.7 [5]): Dose-dependent effect
- Ratio IC50 [6]: > 20
- Ratio IC50 [7]: > 20
- Ratio IC50 [8]: > 20
- IC50 [9]: > 400 µM
- Ki [10]: 1.5 µM
- IC50 [11]: 43 µM
- IC50 [12]: 50 µM
- Ratio IC50 [13]: > 20
- IC50 [14]: 69 µM
- IC50 (Laforin): 56 µM
- inhibition (RAW264.7 [15]): Dose-dependent effect
- Ratio IC50 [16]: > 20
- IC50 [17]: > 100 µM
- IC50 [1]: 2 µM
- IC50 [18]: 78 µM
- Ratio IC50 [19]: > 20
- Ratio IC50 [20]: > 20
- Ratio IC50 [21]: > 20

SMILES: O=C(O)c1cc2sc(Nc3ccc(Cl)cc3Cl)nc2cc1O
- IC50 [1]: 5 µM

SMILES: O=C(O)c1cc2[nH]c(-c3ccccc3)nc2cc1O
- IC50 [1]: 32 µM

SMILES: Cc1ccccc1Nc1nc2cc(O)c(C(=O)O)cc2s1
- IC50 [1]: 31 µM

SMILES: Cc1cccc(Nc2nc3cc(O)c(C(=O)O)cc3s2)c1
- IC50 [1]: 15 µM

SMILES: O=C(O)c1cc2sc(Nc3ccccc3Cl)nc2cc1O
- IC50 [1]: 30 µM

SMILES: CCNc1nc2cc(C(=O)O)c(O)cc2o1
- IC50 [1]: > 100 µM

SMILES: O=C(O)c1cc2sc(Nc3ccc(F)cc3)nc2cc1O
- IC50 [1]: 65 µM

SMILES: O=C(O)c1cc2sc(Nc3cccc4ccccc34)nc2cc1O
- IC50 [1]: 60 µM

SMILES: O=C(O)c1cc2sc(Nc3ccc([N+](=O)[O-])cc3)nc2cc1O
- IC50 [1]: 50 µM

SMILES: O=C(O)c1cc2[nH]c(=O)oc2cc1O
- IC50 [1]: > 100 µM

SMILES: O=C(O)c1cc2nc(-c3ccccc3)oc2cc1O
- IC50 [1]: 27 µM

SMILES: O=C1COc2cc(O)c(C(=O)O)cc2N1
- IC50 [1]: > 100 µM

SMILES: O=C(O)CN1CC(=O)Oc2cc(O)c(C(=O)O)cc21
- IC50 [1]: > 100 µM

SMILES: O=C(O)c1cc2nc(NCc3ccccc3)oc2cc1O
- IC50 [1]: > 100 µM

SMILES: CC(C)(C)c1ccc(Nc2nc3cc(O)c(C(=O)O)cc3s2)cc1
- IC50 [1]: 41 µM

Reference: ChEMBL document CHEMBL3596177
